Published values from different studies.
Organism: Mycobacterium tuberculosis variant bovis BCG
Effect on: microbial growth

| SMILES | strain | time | MIC |
| --- | --- | --- | --- |
| CO[C@H]1/C=C/O[C@@]2(C)Oc3c(C)c(O)c4c(O)c(c(/C=N/N5CCN(C)CC5)c(O)c4c3C2=O)NC(=O)/C(C)=C\C=C\[C@H](C)[C@H](O)[C@@H](C)[C@@H](O)[C@@H](C)[C@H](OC(C)=O)[C@@H]1C | BCG | 6 days | < 0.78 µM |
| Fc1ccc(COc2ccccc2CNCc2ccccc2)cc1 | ATCC35734 BCG | – | > 62.5 µM |
| COc1ccc(C=CC(=O)c2ccccc2Cl)cc1OC | BCG | 7 days | 12.5 µg/mL |
| O=C(Nc1ccc2c(c1)OC(F)(F)O2)Nc1ccc(Cl)c(C(F)(F)F)c1 | BCG | – | 3 µM |
| Fc1ccc(COc2ccccc2CNCc2cccnc2)cc1 | ATCC35734 BCG | – | > 62.5 µM |
| CNC(=O)c1cc(Oc2ccc(NC(=O)Nc3ccc(Cl)c(C(F)(F)F)c3)cc2)ccn1 | BCG | – | 12.5 µM |
| COc1ccc(C=CC(=O)c2ccc(Cl)cc2Cl)cc1OC | BCG | 7 days | 200 µg/mL |
| CO[C@H]1/C=C/O[C@@]2(C)Oc3c(C)c(O)c4c(O)c(c(/C=N/N5CCN(C)CC5)c(O)c4c3C2=O)NC(=O)/C(C)=C\C=C\[C@H](C)[C@H](O)[C@@H](C)[C@@H](O)[C@@H](C)[C@H](OC(C)=O)[C@@H]1C | BCG | – | < 0.2 µg/mL |
| COc1ccc(C=CC(=O)c2ccccc2Br)cc1OC | BCG | 7 days | 25 µg/mL |
| c1ccc(COc2ccccc2CNCc2cccnc2)cc1 | ATCC35734 BCG | – | > 62.5 µM |
